Measured values from ChEMBL document CHEMBL2331406, “In vitro activity of scorpiand-like azamacrocycle derivatives in promastigotes and intracellular amastigotes of Leishmania infantum and Leishmania braziliensis” (Eur J Med Chem, 2013).
The source made the active and inactive calls. The rule behind the calls is not given here.

Legend:
[1] = Ratio of compound selectivity index to glucantime selectivity index for amastigote form of Leishmania braziliensis MHOM/BR/1975/M2904 infected in J774.2 cells over mouse J774.2 cells
How it was run: (§1)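 J774.2 macrophages in MEM + 2 mM glutamine + 20% inactivated FCS were infected with stationary-phase promastigotes (10:1) for 24 h at 37 °C, 5% CO2. After washing, compounds were added at […] for 72 h. Amastigote reduction was scored in methanol-fixed, Giemsa-stained preparations; IC50 by regression; triplicates. SI = J774.2 IC50 (72 h flow cytometry)/amastigote IC50; ratio is versus Glucantime SI.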

[2] = Ratio of compound selectivity index to glucantime selectivity index for axenic amastigote form of Leishmania braziliensis MHOM/BR/1975/M2904 over mouse J774.2 cells
How it was run: (§2)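 Axenic amastigotes obtained by 3-day promastigote transformation in supplemented M199 + 10% heat-inactivated FCS, pH 5.4, 37 °C. […] Host toxicity: J774.2, 72 h, PI/FDA flow cytometry. SI = macrophage IC50/axenic amastigote IC50; ratio is compound SI over Glucantime SI.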

[3] = Ratio of compound selectivity index to glucantime selectivity index for promastigote form of Leishmania braziliensis MHOM/BR/1975/M2904 over mouse J774.2 cells
[4] = Selectivity index, ratio of IC50 for mouse J774.2 cells to IC50 for amastigote form of Leishmania braziliensis MHOM/BR/1975/M2904 infected in J774.2 cells; format: toxicity, cell-based; how it was run: as §1
[5] = Selectivity index, ratio of IC50 for mouse J774.2 cells to IC50 for axenic amastigote form of Leishmania braziliensis MHOM/BR/1975/M2904; format: toxicity; how it was run: as §2
[6] = Selectivity index, ratio of IC50 for mouse J774.2 cells to IC50 for promastigote form of Leishmania braziliensis MHOM/BR/1975/M2904; format: toxicity
Leishmania braziliensis [7] = assay: Antileishmanial activity against amastigote form of Leishmania braziliensis MHOM/BR/1975/M2904 infected in J774.2 cells after 72 hrs by haemocytometric analysis; format: functional, cell-based, MHOM/BR/75/M2904
How it was run: (§3)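 J774.2 macrophages grown in MEM with 2 mM glutamine and 20% inactivated FCS at 37 °C in 5% CO2. Infected with stationary-phase promastigotes at 10:1 for 24 h, then washed free of non-phagocytosed parasites. Compounds at 1, 10, 25, 50 and 100 for 72 h. Amastigotes counted on methanol-fixed, Giemsa-stained preparations and % reduction taken vs untreated. IC50 by linear regression of Kc values; three separate determinations.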

Leishmania braziliensis [8] = assay: Antileishmanial activity against axenic amastigote form of Leishmania braziliensis MHOM/BR/1975/M2904 after 72 hrs by haemocytometric analysis; format: functional, MHOM/BR/75/M2904
How it was run: (§4)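 Axenic amastigotes made by culturing promastigotes 3 days at 37 °C in M199 with 10% heat-inactivated FCS plus organic acids, amino acids, sucrose, bicarbonate, MES, haemin and gentamicin, pH 5.4. Compound effect counted in a Neubauer haemocytometer chamber. IC50 by linear regression of Kc values at 1, 10, 25, 50 and 100.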

Leishmania braziliensis [9] = assay: Antileishmanial activity against promastigote form of Leishmania braziliensis MHOM/BR/1975/M2904 after 72 hrs by haemocytometric analysis; format: functional; settings: MHOM/BR/75/M2904, 72 h
How it was run: (§5)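 Promastigotes grown at 28 °C in MTL medium with 10% inactivated FCS. Compounds in DMSO (0.1%), diluted in culture medium to 100, 50, 25, 10 and 1. Cells counted at 72 h in a Neubauer haemocytometric chamber. IC50 (50% inhibition) by linear regression of Kc values.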

[10] = Ratio of compound selectivity index to glucantime selectivity index for amastigote form of Leishmania infantum MCAN/ES/2001/UCM-10 infected in J774.2 cells over mouse J774.2 cells; how it was run: as §1
[11] = Ratio of compound selectivity index to glucantime selectivity index for axenic amastigote form of Leishmania infantum MCAN/ES/2001/UCM-10 over mouse J774.2 cells; how it was run: as §2
[12] = Ratio of compound selectivity index to glucantime selectivity index for promastigote form of Leishmania infantum MCAN/ES/2001/UCM-10 over mouse J774.2 cells
How it was run: (§6)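 J774.2 toxicity: 72 h at the same concentrations, viability by flow cytometry with propidium iodide/fluorescein diacetate; IC50 by linear regression. SI = macrophage IC50/parasite IC50; ratio is compound SI over Glucantime SI.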

[13] = Selectivity index, ratio of IC50 for mouse J774.2 cells to IC50 for amastigote form of Leishmania infantum MCAN/ES/2001/UCM-10 infected in J774.2 cells; format: toxicity, cell-based; how it was run: as §1
[14] = Selectivity index, ratio of IC50 for mouse J774.2 cells to IC50 for axenic amastigote form of Leishmania infantum MCAN/ES/2001/UCM-10; format: toxicity; how it was run: as §2
[15] = Selectivity index, ratio of IC50 for mouse J774.2 cells to IC50 for promastigote form of Leishmania infantum MCAN/ES/2001/UCM-10; format: toxicity; how it was run: as §6
Leishmania infantum [16] = assay: Antileishmanial activity against promastigote form of Leishmania infantum MCAN/ES/2001/UCM-10 after 72 hrs by haemocytometric analysis; format: functional, organism-based; how it was run: as §5
Leishmania infantum [17] = assay: Antileishmanial activity against axenic amastigote form of Leishmania infantum MCAN/ES/2001/UCM-10 after 72 hrs by haemocytometric analysis; format: functional, organism-based; how it was run: as §4
Leishmania infantum [18] = assay: Antileishmanial activity against amastigote form of Leishmania infantum MCAN/ES/2001/UCM-10 infected in J774.2 cells after 72 hrs by haemocytometric analysis; format: functional, organism-based; how it was run: as §3
J774.2 = assay: Cytotoxicity against mouse J774.2 cells after 72 hrs by PI-staining based flow cytometric analysis; format: cell-based; settings: J774.2, 72 h
How it was run: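 J774.2 macrophages (ECACC 91051511, female BALB/c mouse tumour) treated 72 h with 100, 50, 25, 10 and 1 of compound. Propidium iodide then fluorescein diacetate each added for 10 min at 28 °C in the dark. Cells pelleted at 400g, washed in PBS and analysed by flow cytometry. Viability % vs control; IC50 by linear regression of Kc values.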

Leishmania braziliensis [19] = assay: Antileishmanial activity against promastigote form of Leishmania braziliensis MHOM/BR/1975/M2904 assessed as electro-dense vesicles at IC25 concentration after 96 hrs by MET microscopic analysis; format: functional; settings: MHOM/BR/75/M2904
How it was run: (§7)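 Promastigotes at 5 × 10^5 cells/mL in MTL medium with compound at IC25 for 96 h. Ultrastructure examined by transmission electron microscopy against untreated control parasites.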

Leishmania braziliensis [20] = assay: Antileishmanial activity against promastigote form of Leishmania braziliensis MHOM/BR/1975/M2904 assessed as mortality at IC25 concentration after 96 hrs by MET microscopic analysis; format: functional; settings: MHOM/BR/75/M2904; how it was run: as §7
Leishmania braziliensis [21] = assay: Antileishmanial activity against promastigote form of Leishmania braziliensis MHOM/BR/1975/M2904 assessed as empty cytoplasmic at IC25 concentration after 96 hrs by MET microscopic analysis; format: functional; settings: MHOM/BR/75/M2904; how it was run: as §7
Leishmania braziliensis [22] = assay: Antileishmanial activity against promastigote form of Leishmania braziliensis MHOM/BR/1975/M2904 assessed as cytoplasmic alterations at IC25 concentration after 96 hrs by MET microscopic analysis; format: functional; settings: MHOM/BR/75/M2904; how it was run: as §7
Leishmania braziliensis [23] = assay: Antileishmanial activity against promastigote form of […] MHOM/BR/1975/M2904 infected in J774.2 cells assessed as inhibition of number of amastigotes per host cell at IC25 concentration incubated for 12 hrs followed by compound washout measured after 48 hrs by microscopic analysis; format: functional; settings: MHOM/BR/75/M2904
How it was run: (§8)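 J774.2 cells seeded at 1 × 10^4 cells/well on coverslips and cultured 2 days. Infected with promastigotes at 10:1 with drug at IC25 added immediately, for 12 h at 37 °C in 5% CO2. Parasites and drug washed out, then grown 10 days with washing and fresh medium every 48 h. On methanol-fixed, Giemsa-stained slides, % infected cells and amastigotes per infected cell scored from more than 200 host cells. Three determinations.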

Leishmania braziliensis [24] = assay: Antileishmanial activity against promastigote form of […] Leishmania braziliensis MHOM/BR/1975/M2904 infected in J774.2 cells assessed as inhibition of infection in host cells at IC25 concentration incubated for 12 hrs […] by microscopic analysis; format: functional; settings: MHOM/BR/75/M2904
Leishmania infantum [25] = assay: Antileishmanial activity against promastigote form of Leishmania infantum MCAN/ES/2001/UCM-10 infected in J774.2 cells assessed as inhibition of number of amastigotes per host cell at IC25 concentration incubated for 12 hrs followed by compound washout measured after 48 hrs by microscopic analysis; format: functional; how it was run: as §8
Leishmania infantum [26] = assay: Antileishmanial activity against promastigote form of Leishmania infantum MCAN/ES/2001/UCM-10 infected in J774.2 cells assessed as inhibition of infection in host cells at IC25 concentration incubated for 12 hrs followed by compound washout measured after 48 hrs by microscopic analysis; format: functional; how it was run: as §8
[27] = J774.2 cells, read-out: Ratio IC50
[28] = Leishmania infantum, MCAN/ES/2001/UCM-10, 72 h

## Br.NCCCNCCN1CCNCc2cccc(n2)CNCC1
[1]
  Ratio: 14
[2]
  Ratio: 14
[3]
  Ratio: 24
[4]; [27]
  selectivity ratio: 11.5
[5]; [27]
  selectivity ratio: 7
[6]; [27]
  selectivity ratio: 14.2
Leishmania braziliensis [7]; Leishmania braziliensis, MHOM/BR/75/M2904, J774.2, 72 h
  IC50: 19.1 µM
Leishmania braziliensis [8]; Leishmania braziliensis, MHOM/BR/75/M2904, 72 h
  IC50: 31.4 µM
Leishmania braziliensis [9]
  IC50: 15.5 µM
[10]
  Ratio: 10
[11]
  Ratio: 15
[12]
  Ratio: 11
[13]; [27]
  selectivity ratio: 4.9
[14]; [27]
  selectivity ratio: 7.4
[15]; [27]
  selectivity ratio: 9.1
Leishmania infantum [16]; [28]
  IC50: 24.2 µM
Leishmania infantum [17]; [28]
  IC50: 29.8 µM
Leishmania infantum [18]; Leishmania infantum, MCAN/ES/2001/UCM-10, J774.2, 72 h
  IC50: 44.9 µM
J774.2
  IC50: 220 µM
Leishmania braziliensis [19]
  Activity: Active
Leishmania braziliensis [20]
  Activity: Active
Leishmania braziliensis [21]
  Activity: Active
Leishmania braziliensis [22]
  Activity: Active

## MEGLUMINE ANTIMONATE [listing 1 of 2 here]
Leishmania braziliensis [23]
  inhibition: 37%
Leishmania braziliensis [24]
  inhibition: 22%
Leishmania infantum [25]
  inhibition: 30%
Leishmania infantum [26]
  inhibition: 24%

## MEGLUMINE ANTIMONATE [listing 2 of 2 here]
[4]
  Ratio IC50: 0.8
[5]
  Ratio IC50: 0.5
[6]
  Ratio IC50: 0.6
Leishmania braziliensis [7]; j774.2
  IC50: 19.7 µM
Leishmania braziliensis [8]
  IC50: 30.9 µM
[13]
  Ratio IC50: 0.5
[14]
  Ratio IC50: 0.5
[15]
  Ratio IC50: 0.8
Leishmania infantum [16]
  IC50: 18 µM
Leishmania infantum [17]
  IC50: 31 µM
Leishmania infantum [18]; j774.2
  IC50: 30.8 µM
